Measurements as given in article PMC5307915 (Pharmacognosy Magazine, 2017).

Tests used:
purified human IDO [1] = biological target: T1, purified human IDO (Homo sapiens, UniProt P14902); experiment: IDO assay; format: biochemical; details: for inhibition at 100 µM: read-out: IDO inhibition at 100 μM (%)
Method in brief: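 Test compound, serially diluted in DMSO, mixed with 1 μg purified human IDO in 50 mM potassium phosphate, pH 6.5. Ascorbic acid, methylene blue, catalase and 200 μM L-tryptophan added; 1 h at 37°C. Stopped with 30% TCA, 15 min at 65°C, then centrifuged. Supernatant mixed 1:1 with Ehrlich's reagent at RT; kynurenine read at 480 nm. Screened at 100 μM; IC50 from lower concentrations; menadione as positive control; at least triplicate.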

purified human IDO [2] = biological target: T1, purified human IDO; experiment: Determination of inhibition pattern of IDO inhibitors; format: biochemical
Method in brief: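 Same kynurenine assay with purified human IDO (37°C, 1 h, Ehrlich's reagent, A480), run at five L-tryptophan concentrations crossed with four inhibitor concentrations, including zero. Mode of inhibition was taken from Lineweaver-Burk plots. Ki was calculated from the y-intercept, (1 + [I]/Ki)/Vmax. Independent measurements, at least triplicate.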

T1 sequence (P14902 whole entry): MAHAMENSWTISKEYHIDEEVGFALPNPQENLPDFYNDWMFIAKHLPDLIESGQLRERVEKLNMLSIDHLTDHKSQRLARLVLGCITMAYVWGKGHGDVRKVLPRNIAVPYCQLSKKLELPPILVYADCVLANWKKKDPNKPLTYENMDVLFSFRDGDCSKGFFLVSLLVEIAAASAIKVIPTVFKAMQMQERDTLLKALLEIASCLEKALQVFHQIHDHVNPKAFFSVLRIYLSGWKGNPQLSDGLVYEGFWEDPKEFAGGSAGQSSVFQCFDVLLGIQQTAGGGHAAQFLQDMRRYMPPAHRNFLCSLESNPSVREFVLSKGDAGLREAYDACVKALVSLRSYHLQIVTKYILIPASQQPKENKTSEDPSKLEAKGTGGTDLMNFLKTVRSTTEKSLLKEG

`O=C1c2cccc(O)c2C(=O)c2c(O)cc(CO)cc21` [Compound 1, aloe emodin] showed an IC50 (purified human IDO [1]) of 46.5 ± 1.51 µM, an inhibition at 100 µM (purified human IDO [1]) of 67.4 ± 2.53% and a Ki (purified human IDO [2]) of 85.3 µM.

In the case of `Cc1cc(=O)c2c(CO)cc(O)cc2o1` [Compound 10, 7-hydroxy-5-(hydroxymethyl)-2-methylchromone], the inhibition at 100 µM (purified human IDO [1]) is reported as 5.86 ± 3.08%.

With `Cc1cc(O)cc(O)c1` [Compound 11, 5-methylresorcinol] the inhibition at 100 µM (purified human IDO [1]) was 10.2 ± 1.75%.

`CC1=CC(=O)c2ccccc2C1=O` [Menadione, reference compound] was tested, and the IC50 (purified human IDO [1]) was 3.71 ± 1.26 µM.
